STK33 kinase inh: inhibitors of purified STK33 kinase, primary screen, biochemical, ADP-Glo luminescence, homogeneous, cell-free; MBP phosphorylation; AID 2661, 2010; Serine/threonine-protein kinase 33 (Homo sapiens), Q9BYT3; 320,000 compounds, 0.073% hits; inhibition, % at 10 µM;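 active = inhibition at or above 25%, using the most active replicate where run in duplicate; inactive = inhibition below 25%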
GSK3 alpha inh: blockers of GSK3A enzyme activity – biochemical, luminescence, cell-free homogeneous, HTS, primary screen; Glycogen synthase kinase-3 alpha (Homo sapiens), P49840; GSK-3 alpha kinase, ADP-Glo luminescence, 60 min; inhibition, % at 10 µM; 320,000 compounds, 0.1% hits; AID 2650, 2010;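 active = more than half of replicates show inhibition above 20%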;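 also: GST-tagged GSK-3 alpha with peptide substrate and 25 µM ATP; 0% = DMSO neutral wells and 100% = GW8510 positive control wells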
GSK3beta inhib: human GSK3beta kinase inhibitors, primary screen, biochemical, cell-free homogeneous, HTS | Glycogen synthase kinase-3 beta (Homo sapiens), P49841 | GST-GSK3beta kinase, ADP-Glo luminescence, 60 min; active compounds read low | activity score (negative = inhibition), % at 10 µM | 300,000 compounds, 0.038% hits;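 active = more than half of replicate wells score below -50%, meaning over 50% inhibition versus plate controls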;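 also: 0% = median DMSO wells and -100% = median GW8510 positive control wells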
Target sequence (P49841 whole entry, looked up): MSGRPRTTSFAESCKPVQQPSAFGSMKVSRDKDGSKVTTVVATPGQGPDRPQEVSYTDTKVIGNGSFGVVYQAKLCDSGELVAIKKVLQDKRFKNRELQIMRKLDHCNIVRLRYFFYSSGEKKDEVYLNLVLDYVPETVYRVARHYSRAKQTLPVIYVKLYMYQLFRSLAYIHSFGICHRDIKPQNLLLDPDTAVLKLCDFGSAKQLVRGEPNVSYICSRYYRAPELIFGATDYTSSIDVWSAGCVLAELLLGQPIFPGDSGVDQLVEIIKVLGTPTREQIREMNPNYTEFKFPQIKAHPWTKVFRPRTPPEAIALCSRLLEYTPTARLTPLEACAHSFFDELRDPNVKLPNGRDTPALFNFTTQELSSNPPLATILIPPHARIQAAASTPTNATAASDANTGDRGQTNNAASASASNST
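Test system – GST-tagged human GSK3beta kinase, cell-free · Incubation – 60 min enzyme reaction, room temperature · Signal – ADP-Glo luminescence · Also added – peptide substrate and ATP at 25 µM · Controls – DMSO neutral wells and GW8510 at 20 µM as positive · Buffer or medium – Tris/MgCl2 kinase buffer · Measure – Luminescence-derived activity versus plate DMSO and GW8510 wells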
MEKK3 PB1 HTS: modulators of MEKK3-MEK5 PB1 binding, primary screen, biochemical, wildtype MEKK3, multiplex bead flow cytometry, Alexa488-MEK5; 290,000 compounds, 1.4% hits; binding response (% of control), % at 10 µM; Mitogen-activated protein kinase kinase kinase 3 (Homo sapiens), Q99759; AID 1529, 2009; bead-based flow cytometry, Alexa488-MEK5 binding to MEKK3; actives lie on both sides; 0 = blocked by unlabeled MEK5, 100 = vehicle;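 active = binding response more than 3 SD above or below the average of its plate-row segment, actives on both sides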;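 also: Alexa488 bead fluorescence after subtracting the streptavidin-only scavenger bead signal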
MEKK2mut PB1 HTS: MEK5 binding signal on mutant MEKK2 PB1, primary screen, biochemical, multiplex bead flow cytometry, Alexa488-MEK5 | 290,000 compounds, 0.35% hits | AID 1530, 2009 | percent response, % at 10 µM | Alexa488-MEK5 binding to MEKK2 mutant; in the data active = percent response above about 24%, passing the limit was not always enough
MEKK2 WT-MEK5: modulators of MEK5 binding to wildtype MEKK2, primary screen, biochemical, multiplex bead flow cytometry, Alexa488-MEK5 | Mitogen-activated protein kinase kinase kinase 2 (Homo sapiens), Q9Y2U5 | Alexa488-MEK5 binding to MEKK2 WT; actives lie on both sides | binding response (% of control), % at 10 µM | 290,000 compounds, 1.1% hits | AID 1531, 2009; in the data active = binding response below about 67% or above about 130%
Starred values were filed as active, the others as inactive; x = not tested or not shown; [ ] = another dose, or the depositor's remark. Shown are actives, neighbours in structure and some others; about 2.1% of the full set was active somewhere.

SMILES	STK33 kinase inh	GSK3 alpha inh	GSK3beta inhib	MEKK3 PB1 HTS	MEKK2mut PB1 HTS	MEKK2 WT-MEK5
COc1cc(C(=O)Nc2ccc3c(c2)CCN3C(C)=O)cc(OC)c1OC	-3	-2	-3	101	21	173*
CCOC(=O)C1CCN(C(=O)c2cccnc2Oc2ccc(Cl)cc2)CC1	0	-5	-1	100	0	98
O=C(COC(=O)c1ccc(S(=O)(=O)N2CCCCC2)cc1)NCc1ccccc1	-2	3	x	x	x	x
O=C(O)c1cc(C(=O)O)cc(-c2ccc(/C=c3/sc4nc5ccccc5n4c3=O)o2)c1	x	x	x	71*[inhibitor]	-37	61*[inhibitor]
O=C(Nc1nc2ccccc2[nH]1)c1ccc(Br)o1	60*	0	-1	107	-1	106
Cc1ccc(Nc2nc(NCCCN3CCOCC3)nc(N)c2[N+](=O)[O-])cc1	0	58*	-2	107	4	106
CC(=O)N1CCN(S(=O)(=O)c2cccc(C(=O)Nc3nccs3)c2)CC1	0	-2	-12	102	-6	97
OCCN1CCN(c2cc(C(F)(F)F)nc3ccccc23)CC1	3	4	-4	102	-4	92
COc1cc(NC(=O)CC(C)S(=O)(=O)c2cc3c(cc2C)NC(=O)CO3)cc(OC)c1OC (stereo not given)	-1	-1	-4	101	1	102
Cn1c(=O)[nH]c(=O)c2c1nc(N1CCCCC1)n2C/C=N/Nc1ccc(C(=O)O)cc1	0	1	1	84	-19	90
CCNc1nc(N)c(C(=O)c2ccc(Cl)s2)s1	8	98*	-90*	107	12	112
Nc1nc(N)c2cc(Sc3ccc4ccccc4c3)ccc2n1	-1	-3	0	99	26	157*
Cc1sc2ncn(CC(=O)NCCCC(=O)N3CCCCC3)c(=O)c2c1C	1	0	2	98	-4	94
O=C(N/C(=C/c1cccc(Br)c1)c1nc(=S)[nH][nH]1)c1ccccc1	0	-1	0	100	3	101
CC(Oc1ccc2c(c1)c1ccnc3c4ccccc4c(=O)n2c13)C(=O)NCCN1CCOCC1 (stereo not given)	75*	-2	0	103	4	109
CC(/C=N/NC(=O)c1nnn(-c2nonc2N)c1CN(C)C)=C\c1ccco1	0	50*	-5	94	-4	90
CCN1CCN(Cc2ccc(NC(=O)c3ccc(C)c(NC(=O)c4nccnc4N)c3)cc2C(F)(F)F)CC1	2	10	-7	107	9	113
COc1ccc(N2CC(C(=O)Nc3nc4ccc(F)cc4s3)CC2=O)c(OC)c1 (stereo not given)	5	4	0	102	2	103
Nc1nc(Nc2cccc(Cl)c2)nc(NCc2ccco2)c1[N+](=O)[O-]	2	11	-3	105	2	101
C=CCn1cc(CN2CCC(C(=O)Nc3cccc(-c4cccc(F)c4)c3)CC2)c(C)n1	0	0	3	105	16	135*
Cn1cc(CN2CCC(C(=O)Nc3cccc(-c4cccc(F)c4)c3)CC2)cn1	-1	5	-1	107	21	146*
COc1ccc(C(=O)NC(=S)Nc2cc3oc4ccccc4c3cc2OC)cc1	-1	2	1	95	-2	91
CCn1c(SCC(=O)Nc2ccc(Br)cn2)nnc1C1CC1	1	23	-52*	107	7	116
O=C(COC(=O)C1=COCCO1)Nc1ccc([N+](=O)[O-])cc1C(F)(F)F	0	2	x	x	x	x
CCC(=O)Nc1ccc(-n2nnnc2SCC(=O)NNC(=O)c2ccco2)cc1	0	5	0	122	5	109

Source: PubChem (several laboratories)
